In ChEMBL document CHEMBL3046408, “Disease control effect of strevertenes produced by Streptomyces psammoticus against tomato fusarium wilt” (J Agric Food Chem, 2011) one finds MIC, Activity and inhibition data, which are given here for two molecules.

In brackets after ≈: the same amount, converted by molar mass. Activity calls are given as the source filed them. The calls are words filed in the database; no cut-off is given here. A value given as a limit tells only on which side of the number the result lay.

For one data set, the system named is Alternaria mali. Briefly: Antifungal activity against Alternaria mali assessed as complete growth inhibition after 1 to 3 days by CLSI M38-A method. In kind it is functional. The method in brief:
(§1)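 Broth microdilution in 96-well plates following CLSI M38-A. Conidial suspensions were dispensed to a final (0.5-5) × 10^4 spores/mL, with compound at final 0.125 to 64 μg/mL. Plates were incubated at 28 °C for 1-3 days. MIC was read visually as the lowest concentration giving complete growth inhibition.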

Another data set deals with Solanum lycopersicum. The experiment in a line: Phytotoxicity in Solanum lycopersicum (tomato) plants upto 500 ug/mL. The settings on record: in vivo. In kind it is organism-based.
Data set [1] concerns Fusarium oxysporum f. sp. lycopersici. Briefly: Antifungal activity against Fusarium oxysporum f.sp. lycopersici JCM 12575 in tomato plants assessed as inhibition of Fusarium wilt disease severity at 1 ug/mL measured after 10 days of inoculation under green house condition. In kind it is functional, organism-based. The method in brief:
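Greenhouse assay. F. oxysporum f.sp. lycopersici JCM 12575 was grown in Czapek Dox broth at 28 °C for 14 days, and the inoculum was 2 × 10^6 conidia/mL. Wounded tomato seedling roots were dipped for 10 min, potted, and soil-drenched with 5 mL of compound (1, 10, 100, 500 μg/mL); controls received sterile water. Plants spent 24 h in a 28 °C dew chamber, then went to the greenhouse. Disease severity was scored 0-5 at 10 days post-inoculation.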

The subject of data set [2] is Fusarium oxysporum f. sp. cucumerinum. Briefly: Antifungal activity against Fusarium oxysporum f.sp. cucumerinum assessed as complete growth inhibition after 1 to 3 days by CLSI M38-A method. In kind it is functional. The method in brief:
as §1

In data set [3] the test system is Colletotrichum orbiculare. The experiment in a line: Antifungal activity against Colletotrichum orbiculare assessed as complete growth inhibition after 1 to 3 days by CLSI M38-A method. The class given is functional. The method in brief:
as §1

The test system of a further data set is Aspergillus oryzae. The experiment in a line: Antifungal activity against Aspergillus oryzae assessed as complete growth inhibition after 1 to 3 days by CLSI M38-A method. The class given is functional. The method in brief: as §1
Another data set relates to Cercospora canescens. The experiment in a line: Antifungal activity against Cercospora canescens assessed as complete growth inhibition after 1 to 3 days by CLSI M38-A method. In kind it is functional. The method in brief: as §1
The test system of a further data set is Sclerotinia sclerotiorum. Briefly: Antifungal activity against Sclerotinia sclerotiorum assessed as complete growth inhibition after 1 to 3 days by CLSI M38-A method. The class given is functional. The method in brief:
(§2)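 CLSI M38-A microdilution in 96-well plates, inoculated with mycelial-fragment suspensions at a final (0.5-5) × 10^4 fragments/mL. Compound was added at final concentrations from 0.125 to 64 μg/mL. After 1-3 days at 28 °C, MIC was scored by eye as the lowest concentration completely inhibiting growth.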

In another data set the test system is Colletotrichum coccodes. The experiment in a line: Antifungal activity against Colletotrichum cocodes assessed as complete growth inhibition after 1 to 3 days by CLSI M38-A method. In kind it is functional. The method in brief: as §1
Another data set deals with Alternaria brassicicola. The experiment in a line: Antifungal activity against Alternaria brassicola assessed as complete growth inhibition after 1 to 3 days by CLSI M38-A method. The class given is functional. The method in brief:
as §1

For the next data set, the system named is Diaporthe citri. Briefly: Antifungal activity against Diaporthe citri assessed as complete growth inhibition after 1 to 3 days by CLSI M38-A method. The class given is functional. The method in brief: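 Broth microdilution following CLSI M38-A. Mycelial-fragment suspension of the fungus at a final (0.5-5) × 10^4 fragments/mL. Antibiotic added to final concentrations of 0.125 to 64 μg/mL. Incubated at 28 °C for 1-3 days. Wells read visually; MIC is the lowest concentration giving complete growth inhibition.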

The subject of the next data set is Ilyonectria destructans. The experiment in a line: Antifungal activity against Ilyonectria radicicola assessed as complete growth inhibition after 1 to 3 days by CLSI M38-A method. In kind it is functional. The method in brief:
as §1

The test system of data set [4] is Colletotrichum gloeosporioides. Briefly: Antifungal activity against Colletotrichum gloeosporioides assessed as complete growth inhibition after 1 to 3 days by CLSI M38-A method. In kind it is functional. The method in brief: as §1
A further data set deals with Rhizoctonia solani. Briefly: Antifungal activity against Rhizoctonia solani assessed as complete growth inhibition after 1 to 3 days by CLSI M38-A method. In kind it is functional. The method in brief:
as §2

Data set [5] concerns Fusarium oxysporum f. sp. lycopersici. Briefly: Antifungal activity against Fusarium oxysporum f.sp. lycopersici assessed as complete growth inhibition after 1 to 3 days by CLSI M38-A method. The class given is functional. The method in brief: as §1

With `CC[C@H]1C(=O)O[C@H](C)[C@@H](C)/C=C/C=C/C=C/C=C/C=C/[C@@H](O)[C@H](C(=O)O)[C@H](O)C[C@H](O)CCC[C@H](O)C[C@H](O)C[C@@H]1O` [STREVERTENE B], the MIC was 16 µg/mL (≈ 26.9 µM) with Alternaria mali; 8 µg/mL (≈ 13.5 µM) in data set [2]; 4 µg/mL (≈ 6.73 µM) in data set [3]; 10 µg/mL (≈ 16.8 µM) in the data set with Aspergillus oryzae; 32 µg/mL (≈ 53.8 µM) in the data set on Cercospora canescens; 8 µg/mL (≈ 13.5 µM) in the data set on Sclerotinia sclerotiorum. Moreover, the MIC is 8 µg/mL (≈ 13.5 µM) in the data set on Colletotrichum coccodes; more than 64 µg/mL in the data set on Alternaria brassicicola; 32 µg/mL (≈ 53.8 µM) in the data set on Diaporthe citri; 16 µg/mL (≈ 26.9 µM) in the data set with Ilyonectria destructans; 8 µg/mL (≈ 13.5 µM) in data set [4]; more than 64 µg/mL with Rhizoctonia solani. In addition, the MIC in [5] worked out at 8 µg/mL (≈ 13.5 µM). The Activity entry with Solanum lycopersicum was “Non-toxic”. The inhibition entry in data set [1] was “Active”.
Consider `C[C@H]1/C=C/C=C/C=C/C=C/C=C/[C@@H](O)[C@H](C(=O)O)[C@H](O)C[C@H](O)CCC[C@H](O)C[C@H](O)C[C@H](O)[C@@H](C)C(=O)O[C@@H]1C` [STREVERTENE A], for which the MIC with Alternaria mali is 16 µg/mL (≈ 27.6 µM); in [2], 16 µg/mL (≈ 27.6 µM); in data set [3] it was 8 µg/mL (≈ 13.8 µM); in the data set with Aspergillus oryzae, 16 µg/mL (≈ 27.6 µM); in the data set with Cercospora canescens, 16 µg/mL (≈ 27.6 µM); in the data set with Sclerotinia sclerotiorum, 8 µg/mL (≈ 13.8 µM). Further, the MIC with Colletotrichum coccodes was 8 µg/mL (≈ 13.8 µM); with Alternaria brassicicola, more than 64 µg/mL; with Diaporthe citri, 32 µg/mL (≈ 55.1 µM); in the data set with Ilyonectria destructans it was 16 µg/mL (≈ 27.6 µM); in [4], 8 µg/mL (≈ 13.8 µM); in the data set on Rhizoctonia solani it was more than 64 µg/mL. The MIC in [5] amounted to 16 µg/mL (≈ 27.6 µM). Besides, the Activity entry with Solanum lycopersicum is given as “Non-toxic”. The inhibition entry in data set [1] is “Active”.
